# TDP2 inh = human TDP2 enzyme inhibitors, primary screen, biochemical, epi absorbance, recombinant enzyme; Tyrosyl-DNA phosphodiesterase 2 (Homo sapiens), O95551; T5PNP hydrolysis, p-nitrophenol absorbance 415 nm; inhibition, % at 12.8 µM; hit rate 0.34% among 370,000;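 active means inhibition above the mean of all tested compounds plus 3 SD, set per campaign, cut at about 25% in these data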;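 further: 0% = DMSO with enzyme and 100% = buffer with substrate but no TDP2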
# Target sequence (O95551 whole entry, looked up): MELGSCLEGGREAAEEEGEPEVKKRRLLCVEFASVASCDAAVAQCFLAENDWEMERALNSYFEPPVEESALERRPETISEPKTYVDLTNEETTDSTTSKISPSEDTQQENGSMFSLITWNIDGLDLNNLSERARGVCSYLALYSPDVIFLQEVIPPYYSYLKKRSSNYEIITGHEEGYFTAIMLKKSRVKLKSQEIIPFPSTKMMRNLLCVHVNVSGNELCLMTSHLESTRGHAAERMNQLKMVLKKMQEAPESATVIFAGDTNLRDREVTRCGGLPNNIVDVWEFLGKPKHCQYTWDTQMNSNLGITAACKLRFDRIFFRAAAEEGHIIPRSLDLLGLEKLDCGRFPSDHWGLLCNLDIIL
#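 System: recombinant human TDP2 / Amount: 120 nM TDP2 per well / Also added: 5 mM T5PNP chromogenic substrate / Doses: 12.8 µM single point, 1% DMSO / Incubation: 2 h at 37 °C / Detection: p-Nitrophenol epi absorbance / Evaluation: % inhibition relative to enzyme-containing and enzyme-free wells / Repeats: singlicate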
# NSD2 HMT inh = NSD2 histone methyltransferase inhibitors, primary screen, biochemical, AlphaScreen, single concentration, set 2. Histone-lysine N-methyltransferase NSD2 (Homo sapiens), O96028. NSD2 peptide methylation, 120 min. inhibition, % at 12.5 µM. hit rate 0.54% among 310,000; in the data active means inhibition above about 50%
# Fh CTSL1 inh = Fasciola hepatica cathepsin L1 inhibitors, primary screen, counter-screen for PFM18AAP inhibitor project, biochemical, QFRET, fluorogenic peptide substrate | recombinant F. hepatica cathepsin L1, Z-Leu-Arg-MCA fluorescence | inhibition, % at 5.96 µM | hit rate 0.49% among 300,000;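 active means inhibition above the mean of all tested compounds plus 3 SD, set per screening campaign, cut at about 17% in these data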;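 further: 0% = plate median of test compound wells and 100% = 1 µM Z-Phe-Ala-diazomethylketone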
# SUMO HTRF inh = inhibitors of in vitro SUMOylation cascade, primary screen, biochemical, HTRF, uHTS; SUMO-conjugating enzyme UBC9 (Homo sapiens), P63279; HTRF SUMOylation assay, SAE1/SAE2 + UBC9; inhibition, % at 35 µM; hit rate 0.36% among 290,000; AID 2006, 2009; in the data active means inhibition above about 50%, passing the limit was not always enough; inconclusive means no clear call, values can overlap the other calls
# AlphaScreen art = AlphaScreen signal interference with preloaded methylated product, dose response, artefact control for NSD2 inhibitor project, biochemical, cherry-picked samples | AlphaScreen artifact counterscreen, preloaded methylated H4 peptide | shares compounds with NSD2 HMT inh | AC35, µM (series often up to 10 µM), inactives show at the top dose activity change, negative = signal loss | hit rate 9.4% among 1,500; call rule not given here
# An asterisk follows results filed as active; ? = inconclusive; . = no result given. This is a sample that favours compounds with a hit; in the whole collection about 1.2% have one here.
SMILES,TDP2 inh,NSD2 HMT inh,Fh CTSL1 inh,SUMO HTRF inh,AlphaScreen art
COc1ccc(C2/C(=C(\O)c3cccc(OC)c3)C(=O)C(=O)N2c2ccccn2)cc1 (configuration not stated),8,116*,-2,27,-1%
COCCOC(=O)C1=C(C)NC(C)=C(C(=O)OC(C)C)C1c1cccc([N+](=O)[O-])c1 (configuration not stated),7,75*,6,-22,-3%
Cc1ccc(CSc2nc3c(c(=O)[nH]2)C(c2ccncc2)C2=C(CCCC2=O)N3)cc1 (configuration not stated),3,127*,3,20,-1%
CCOC(=O)C1=C(C(=O)OCC)C2N(Cc3ccc(C#N)cc3)c3ccccc3[C@@]23C[C@@H](C(=O)OC)N(S(=O)(=O)c2c(C)noc2C)C3=N1 (some centres not stated),0,.,.,.,.
CCNC(=O)C1(C)CCCN(C(=O)c2ccc3c(c2)C(C)(C)CCC3(C)C)C1 (configuration not stated),5,-3,.,.,.
CCOC(=O)N1CCN(C(=O)C[C@@H]2C[C@@]3(C(=O)OC)CCCCC=C3N(CCc3ccc(OC)c(OC)c3)C2=O)CC1,6,0,.,.,.
O=C(O)C=C1C2CC3CC(C2)CC1C3,-6,50*,2,1,-4%
CCCCCNc1nc(NCCCO)c(C#N)c2c1CN(C)CC2,1,51*,3,40,-5%
O=C(COC(=O)c1ccccc1F)NC1CC1,2,52*,.,.,2%
COc1cccc(N(CC(=O)NC2CCCCC2)C(=O)c2snc(C(N)=O)c2N)c1,-12,2,-1,16,.
Cc1cc(C=O)c(C)n1-c1cc(C(=O)O)cc(C(=O)O)c1,-1,84*,3,25,-5%
COC(=O)C1=C(C)N(Cc2cccc(C(F)(F)F)c2)C(=NCc2ccc(OC)cc2)NC1c1cccc(F)c1 (configuration not stated),-14,.,.,.,.
CC(C)CN(C(=O)CC(C)c1ccccc1)c1c(N)n(Cc2ccccc2)c(=O)[nH]c1=O (configuration not stated),-6,-9,-2,.,.
Cc1ccc(Cl)cc1N1CCN(C(=O)c2ccc3nc[nH]c3c2)CC1,1,51*,-2,-11,-5%
COCC(C)N1C(=O)Cc2c1nc(N)c1c(N)nc(N3CCN(c4ccccc4F)CC3)c(C#N)c21 (configuration not stated),-5,-2,5,97,.
CC1CN(Cc2c(O)ccc3c(=O)c(-c4ccccc4Cl)coc23)CC(C)O1 (configuration not stated),-3,61*,7,46,-1%
Cc1ccc(/C=C/C(=O)Nc2ncc(C)s2)o1,13,7,4,13,.
O=C(CCC(=O)N1CCN(c2cccc(Cl)c2)CC1)N1CCN(c2ccccc2)CC1,-3,4,3,-7,.
Cc1ccccc1NC(=O)CC1S/C(=N/c2nccs2)N(C)C1=O (configuration not stated),-4,-1,-2,5,.
CCC(C)NCCCCOc1ccc(Cl)cc1C (configuration not stated),-8,60*,0,-14,-5%
CC(C)(C)c1ccc(-c2cnco2)cc1,-2,-1,0,0,.
C[C@H](NC(=O)C1CCN(C(=O)[C@H](Cc2ccccc2)NC(=O)OC(C)(C)C)CC1)C(=O)O,-9,-1,0,2,.
O=C(CN1CCN(CC(=O)Nc2ccccc2Cl)CC1)Nc1ccc(F)c(F)c1,3,-5,3,-15,.
O=c1[nH]nc(Br)c(=O)n1C(c1ccccc1)c1ccccc1,10,51*,.,.,-5%
CCN(Cc1ccccc1)Cc1c(C)[nH]c2c(C)c(C)ccc2c1=O,6,56*,48*,7,-6%
SMILES,TDP2 inh,NSD2 HMT inh,Fh CTSL1 inh,SUMO HTRF inh,AlphaScreen art
CN(c1ccc(C(=O)O)cc1)S(=O)(=O)c1ccccc1,-2,52*,4,-4,0%
CC1CCCC(C)N1C(=O)COC(=O)c1ccc([N+](=O)[O-])o1 (configuration not stated),-3,69*,.,.,-5%
Cc1ccccc1NC(=O)c1ccc(Cl)c(NC(=O)C2CCCC2)c1,.,0,.,.,.
O=C(NCc1ccco1)/C(=C\c1cccs1)NC(=O)c1cccs1,-3,10,0,1,.
Cc1ccc2c(c1)-c1cc(C)ccc1C2=O,-1,-2,.,.,.
COc1ccc(N(C(=O)c2ccco2)C(C(=O)NC2CCCCC2)c2cccs2)cc1OC (configuration not stated),4,1,0,11,.
CC(C)NC(=O)CN(C(=O)CCC(=O)Nc1nccs1)c1ccc2c(c1)OCO2,-7,-5,-3,-12,.
COC(=O)CN(C#N)c1nc(NCc2ccccc2)nc(OC)n1,-9,-17,.,-6,.

# High-throughput results from PubChem.
